# SIRT5 inh: sirtuin-5 (human) deacylase inhibition | AID 652115 | inhibition, % at 15 µM | Q9NXA8 | 1.1% of 330,000 active | Purified SirT5, succinyl-peptide AMC, trypsin-coupled fluorescence; in the data active means inhibition above about 15%
# CaV13 FRET inh: Disruptors of the CACNA1D IQ motif to Ca2+-dependent inactivation inhibitor domain association, primary screening, Förster resonance energy transfer in intact living …; HEK cells, CFP/YFP FRET ICDI-IQ, plate reader, 10 min; percent FRET-ratio fall versus neutral wells; inhibition, % at 12.3 µM; 0.098% of 340,000 active; AID 743397;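 active means mean replicate inhibition of at least 30% and at least 1% of replicates passing that level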;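 further: 0% = median of the neutral control wells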
# S100A4 MyoIIA: inhibitors of human S100A4 binding to myosin IIA peptide; 0.14% of 360,000 active; inhibition, % at 10.7 µM; S100A4/TAMRA-MyoIIA peptide fluorescence polarization; AID 652163; P26447;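 active means mean inhibition of at least 70% across replicates, with every replicate also reaching that level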
#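 Test system: S100A4 monomer protein; Medium: HEPES pH 7.2 with CaCl2, KCl, NaCl, DTT, Triton; Probe or stimulus: TAMRA-labelled myosin IIA heavy-chain peptide probe, 5 nM; Doses: one dose per compound; Times: polarization read 5 min after assay mix addition, stable 5–60 min; Benchmarks: neutral control DMSO, positive control TFP.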
# AF4-AF9 inh: blocks AF4 peptide binding to human AF9; P42568; AlphaScreen, biotin-AF4 peptide binding to FLAG-AF9; inhibition, % at 10 µM; 0.47% of 350,000 active; AID 651704;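 active means every replicate reaching a set inhibition limit, whatever the replicate mean, cut at about 25% in these data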;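 further: 0% = plate neutral control median and 100% = total signal loss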
# Target sequence (P42568 whole entry, looked up): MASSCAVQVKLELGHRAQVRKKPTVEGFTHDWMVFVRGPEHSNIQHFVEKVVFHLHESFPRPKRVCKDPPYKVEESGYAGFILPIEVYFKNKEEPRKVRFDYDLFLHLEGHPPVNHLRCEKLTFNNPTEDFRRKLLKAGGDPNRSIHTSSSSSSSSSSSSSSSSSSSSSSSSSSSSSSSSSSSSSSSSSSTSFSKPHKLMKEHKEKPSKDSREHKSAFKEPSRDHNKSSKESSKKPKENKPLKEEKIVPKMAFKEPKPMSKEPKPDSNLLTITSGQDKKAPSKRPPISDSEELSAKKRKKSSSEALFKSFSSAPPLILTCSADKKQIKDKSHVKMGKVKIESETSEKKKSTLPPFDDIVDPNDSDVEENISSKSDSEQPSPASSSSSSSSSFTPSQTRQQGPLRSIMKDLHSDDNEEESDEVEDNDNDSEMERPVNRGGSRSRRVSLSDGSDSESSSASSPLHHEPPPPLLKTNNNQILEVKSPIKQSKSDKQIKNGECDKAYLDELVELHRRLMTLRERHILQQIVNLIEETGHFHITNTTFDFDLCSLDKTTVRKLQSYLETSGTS
# DENV2 CPE rescue: DENV2-induced cell death inhibition | DENV2-infected cells, cytopathic effect rescue, plate reader | 1.7% of 350,000 active | CPE inhibition, % at 9.99 µM; in the data active means CPE inhibition above about 20%, passing the limit was not always enough; tested in BHK-21 cells;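 further: 0% = median of neutral control wells and 100% = median of positive control wells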
# An asterisk follows results filed as active; ? = inconclusive; . = no result given; + = active, no number; ! = not active in a repeat. Rows were chosen to be rich in hits. Some 2.7% of all compounds tested hit in one or more screens of this group.
SMILES,SIRT5 inh,CaV13 FRET inh,S100A4 MyoIIA,AF4-AF9 inh,DENV2 CPE rescue
C[C@@H]1CN([C@@H](C)CO)C(=O)c2cc(NC(=O)CCC(F)(F)F)ccc2O[C@@H]1CN(C)CC1CCCCC1,4,.,-1,-16,22*
CO[C@@H]1CN(C)C(=O)c2cc(NC(=O)C3CCCCC3)ccc2OC[C@H](C)NC[C@@H]1C,2,.,-7,-2,-4
C[C@@H]1CN([C@H](C)CO)C(=O)c2cc(N(C)C)ccc2O[C@@H]1CN(C)Cc1ccc(C(=O)Nc2ccccc2N)cc1,.,.,6,3,-8
COc1cccc(S(=O)(=O)N2C[C@@H](O)COC[C@H]3O[C@H](CC(=O)N4CCN(C)CC4)CC[C@@H]32)c1,-2,.,-3,0,20*
O=C(C[C@@H]1C[C@@H]2c3cc(NC(=O)C4CCOCC4)ccc3O[C@@H]2[C@@H](CO)O1)NCc1cccnc1,2,.,0,5,-5
COc1ccc(C#Cc2ccc3c(c2)O[C@H](CN(C)S(=O)(=O)c2ccccc2F)[C@H](C)CN([C@H](C)CO)S3(=O)=O)cc1,16*!,-8,-7,-2,-14
C[C@H](CO)N1C[C@H](C)[C@H](CN(C)CC2CCCCC2)Oc2ccc(NC(=O)Nc3ccccc3)cc2CC1=O,2,.,11,3,-21
COc1cc(NC(=O)Nc2nc(C(N)CCc3ccccc3)cs2)cc(OC)c1OC (configuration not stated),3,-9,-5,20,0
C[C@@H]1CN([C@H](C)CO)C(=O)c2cc(NC(=O)Cn3cnnn3)ccc2O[C@@H]1CN(C)Cc1ccncc1,4,.,2,-1,3
CCC(C(=O)NCCCN1CC(C)CC(C)C1)n1nc(C)c2sc3ccccc3c2c1=O (configuration not stated),31*,-2,-3,-6,11
CO[C@H]1CN(C)C(=O)c2ccc(NC(=O)c3cccc(F)c3)cc2OC[C@H](C)NC[C@@H]1C,-10,.,2,-2,2
COCC(=O)Nc1ccc2c(c1)C(=O)N(C)C[C@@H](OC)[C@H](C)CN(C(C)=O)[C@@H](C)CO2,-1,.,5,-3,32*
O=[N+]([O-])c1ccc(F)cc1OCc1nc(-c2cccs2)no1,0,-10,-3,3,-1
NC(=O)CCN1CCC(c2nc3ccccc3s2)CC1,24*,-3,-4,1,3
CC(C)(C)NC(=S)N1CCC(C(=O)c2ccc(Cl)cc2)CC1,2,-1,0,1,21*
CS(=O)(=O)N1CC2(C1)[C@@H](c1ccccc1)[C@@H](CO)N2Cc1ccccc1,0,.,-20,2,28*
COc1cccc(C(=O)Nc2cc3c(cc2C(C)=O)OCCO3)c1,-2,-2,0,3,76*
CC(C)CC#Cc1cnc2c(c1)C(=O)N([C@H](C)CO)C[C@@H](C)[C@@H](CN(C)C(=O)Nc1cc(F)ccc1F)O2,0,.,-4,-4,-5
Cc1nc(C(F)(F)F)ccc1C(=O)N1CCC1(C)C(=O)NS(C)(=O)=O (configuration not stated),.,-5,0,-1,-2
O=C(C[C@H]1C[C@H]2c3cc(NC(=O)NC4CCCC4)ccc3O[C@H]2[C@H](CO)O1)NCCN1CCCCC1,-4,.,-2,4,11
COc1cccc(C(=O)Nc2ccc3c(c2)OC[C@H](C)NC[C@H](C)[C@@H](OC)CN(C)C3=O)c1,0,.,-3,-6,25*
COc1ccccc1/C=N/Nc1cc(N(C)C)nc(N(C)C)n1,1,-15,-5,29*,0
COc1ccc(NC(=O)N(C)C[C@H]2OCCCC[C@@H](C)Oc3ccc(NC(=O)Cc4ccccc4)cc3C(=O)N([C@H](C)CO)C[C@@H]2C)cc1,19*,.,6,-3,0
C[C@@H]1CCCCO[C@@H](CN(C)S(=O)(=O)c2ccc(F)cc2)[C@H](C)CN([C@@H](C)CO)C(=O)c2cc(NC(=O)Nc3ccc4c(c3)OCO4)ccc2O1,21*,.,-9,1,4
Cc1ccc(S(=O)(=O)NCC[C@H]2CC[C@@H](NC(=O)C3CCOCC3)[C@H](CO)O2)cc1,3,.,0,-2,-4
SMILES,SIRT5 inh,CaV13 FRET inh,S100A4 MyoIIA,AF4-AF9 inh,DENV2 CPE rescue
COc1ccc(-n2c(SCC(=O)N3CCOCC3)nc(O)cc2=O)cc1,-2,.,-11,0,14
O=C(C[C@@H]1C=C[C@@H](NS(=O)(=O)c2cccc(F)c2)[C@@H](CO)O1)NCc1ccc2c(c1)OCO2,4,.,83*,2,-7
O=C(C[C@H]1CC[C@H](NC(=O)c2cccnc2)[C@@H](CO)O1)NCCN1CCCCC1,-5,.,-32,-1,-4
COc1ccc(-c2cnc3c(c2)C(=O)N([C@H](C)CO)C[C@@H](C)[C@@H](CN(C)C(=O)Cc2ccccc2)O3)cc1,0,.,-1,-4,-15
O=C1O[C@@H](c2ccccc2)[C@@H](c2ccccc2)N2[C@@H](c3ccccc3OCCO)[C@]3(C(=O)Nc4ccc(C#CC5=CCCCC5)cc43)[C@@H](C(=O)N3CCN(c4ncccn4)CC3)[C@H]12,17*,.,-25,0,8
CCCNC(=O)N1C[C@@H](C)[C@H](OC)CN(C)C(=O)c2cc(NS(=O)(=O)CC(F)(F)F)ccc2OC[C@@H]1C,-7,.,1,-1,60*
CO[C@H]1CN(C)C(=O)c2cc(NC(C)=O)ccc2OC[C@H](C)N(Cc2ccccc2F)C[C@@H]1C,2,.,10,3,8
Cc1csc(NC(=O)CSc2sc3c(O)cc(=O)[nH]c3c2C#N)n1,42*,-3,0,-6,-2
O=C(CC1CC1)N1CC2(C1)[C@H](c1ccccc1)[C@@H](CO)N2C(=O)c1cnccn1,-1,.,34,-13,-5
Cc1csc(CNc2ncnc3ccc(-c4cccc(Cl)c4)cc23)c1,34*,-6,0,2,-1
CC(OC(=O)c1ccccc1NCCO)C(=O)NC1CCCCC1C (configuration not stated),-6,-15,-5,-22,69*
C[C@@H]1CN([C@H](C)CO)C(=O)c2cccc(NC(=O)Nc3ccc(C(F)(F)F)cc3)c2O[C@@H]1CN(C)C(=O)NC1CCCCC1,5,.,10,-2,0
O=C(Nc1cccc(Br)c1)c1ccc(CSc2ccccc2)cc1,24*,-2,15,-18,0
COc1cc(/C=N/OCC(=O)Nc2cc(C)on2)ccc1OCc1ccccc1,28*,-4,2,?,-6
CN(C1CCCCC1)S(=O)(=O)c1cccc(C(=O)Nc2ccccn2)c1,1,-6,-2,0,8
CC(C)NC(=O)N(C)C[C@@H]1Oc2ccc(NC(=O)Nc3ccc4c(c3)OCO4)cc2CC(=O)N([C@@H](C)CO)C[C@@H]1C,2,.,3,2,-2
CCC(=O)NC[C@@H]1[C@H](c2ccc(C3=CCCC3)cc2)[C@H](CO)N1C(C)=O,4,.,-10,1,-2
COc1ccc(C#Cc2ccc3c(c2)[C@]2(C(=O)N3)[C@H](C(=O)N3CCN(c4ncccn4)CC3)[C@H]3C(=O)O[C@H](c4ccccc4)[C@H](c4ccccc4)N3[C@@H]2c2ccc(OCCO)cc2)cc1,23*,.,37,-2,-8
COC/C=C/C1=CC2=CC(=O)C(C)(OC(=O)c3cnc4ccccc4n3)C(=O)C2=CN1CCOC (configuration not stated),.,-11,10,.,-3
